This is an account of results in ChEMBL document CHEMBL1132292, “Potentiation of cADPR-induced Ca(2+)-release by methylxanthine analogues” (1999).

The structures appear in SMILES notation.

In one assay the test system is Lytechinus pictus. Nature of the assay: Calcium release in sea urchin egg homogenate at 2 mM as percent of 1 mM caffeine effect.
Turning to `CC(O)CCCn1cnc2c1c(=O)n(C)c(=O)n2C` (stereo not drawn), the Activity stood at 82%.
`CC(=O)CCCCCn1c(=O)c2c(ncn2CCCC(C)=O)n(C)c1=O`: the Activity stood at 38%.
The same measure, in the same setting: with `CC(O)Cn1c(=O)c2c(ncn2C)n(C)c1=O` (stereo not drawn) [PROTHEOBROMINE] the figure was 83%.
As for `CC(=O)CCCCCn1cnc2c1c(=O)n(C)c(=O)n2C`, the Activity is 107%.
`CC(=O)Cn1c(=O)c2c(ncn2C)n(C)c1=O`: the Activity is 43%.
On the same count and under the same terms, the figure for `Cn1c(=O)c2c(ncn2CCO)n(C)c1=O` [ETOFYLLINE] is 43%; for `CC(O)CCCCCn1c(=O)c2c(ncn2C)n(C)c1=O` (stereo not drawn) it is 54%.
For `CC(=O)CCCn1c(=O)c2c(ncn2C)n(C)c1=O`, the Activity turned out to be 37%.
On the same count and under the same terms, with `CC(=O)Cn1c(=O)c2c(ncn2CC(C)=O)n(C)c1=O` the figure was 17%; with `CC(=O)Cn1cnc2c1c(=O)n(C)c(=O)n2C`, 65%; with `CC(=O)CCCCn1cnc2c1c(=O)n(C)c(=O)n2C` [LOMIFYLLINE], 65%.
Same read-out and setting: the figure for `Cn1c(=O)c2c(ncn2CCCCCc2ccccc2)n(C)c1=O` is 70%; for `CC(O)CCCn1c(=O)c2c(ncn2C)n(C)c1=O` (stereo not drawn) it is 59%.
For `CC(=O)CCCCCn1c(=O)c2c(ncn2C)n(C)c1=O`, the Activity is 96%.
Same read-out and setting: with `CC(=O)CCn1c(=O)c2c(ncn2C)n(C)c1=O` the figure was 46%.
For `CC(=O)CCn1cnc2c1c(=O)n(C)c(=O)n2C`, the Activity is given as 97%.
Take `CC(=O)CCCCCn1c(=O)c2c(ncn2CCCCCC(C)=O)n(C)c1=O`: the Activity was 54%.
As to `CC(=O)CCCCCCn1cnc2c1c(=O)n(C)c(=O)n2C`, the Activity is reported as 112%.
As to `CC(=O)CCCCCCn1c(=O)c2c(ncn2C)n(C)c1=O`, the Activity is on record as 76%.
On the same count and under the same terms, the figure for `Cn1c(=O)c2c(ncn2CCCCO)n(C)c1=O` is 81%; for `Cn1c(=O)c2nc[nH]c2n(C)c1=O.O` [THEOPHYLLINE] it is 106%.
For `CC(=O)CCCn1cnc2c1c(=O)n(CC(C)=O)c(=O)n2C`, the Activity came out at 6.7%.
Still for that read-out and setting: with `CC(=O)CCCn1cnc2c1c(=O)n(C)c(=O)n2C` the figure was 60%; with `CC(O)Cn1cnc2c1c(=O)n(C)c(=O)n2C` (stereo not drawn) [PROXYPHYLLINE], 47%; with `C=CCn1cnc2c1c(=O)n(C)c(=O)n2C`, 100%.
As to `C#CCn1c(=O)c2c(ncn2CCCC(C)=O)n(C)c1=O`, the Activity was 81%.
Regarding `CC(O)CCCCCn1cnc2c1c(=O)n(C)c(=O)n2C` (stereo not drawn), the Activity was determined as 105%.

System in the next assay: not listed separately
Nature of the assay: compound was screened for their ability to potentiate [Ca2+] release induced by cADRP(an endogenous modulator of ryanodine receptor) in sea urchin egg homogenates at a concentration 1 mM. Type of assay: functional, tissue-based. Put shortly:
(§1)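 Lytechinus pictus egg homogenate (2.5%, from 50% stocks) in Glu-IM (pH 7.2, Hepes). It was Ca2+-loaded for 3 h at room temperature with 0.5 mM ATP, creatine kinase/phosphocreatine, oligomycin, antimycin, azide and 3 μM fluo-3. Fluo-3 fluorescence (ex 490/em 535 nm) was read at 17 °C. Methylxanthine was added 1 min before a slightly releasing cADPR concentration chosen from each experiment's cADPR concentration–response curve. Caffeine was run daily as standard.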
With `Cn1c(=O)c2c(ncn2C)n(C)c1=O` [CAFFEINE], the Potentiation was found to be 100%.

Another assay concerns Lytechinus pictus. Nature of the assay: Percent of 1 mM Caffeine effect to release [Ca2+] at 1 mM in sea urchin egg homogenate.
For `Cn1cnc2c1c(=O)n(CCCCCC(=O)O)c(=O)n2C`, the Activity is recorded as 61%.
`CC(=O)CCCCCCCCn1cnc2c1c(=O)n(C)c(=O)n2C`: the Activity is 62%.
The same measure, in the same setting: with `C#CCn1c(=O)c2c(ncn2CCCCCCC(C)=O)n(C)c1=O` the figure was 98%; with `Cn1c(=O)c2c(ncn2CCCCCCO)n(C)c1=O`, 97%.
`CCOC(=O)CCCCCn1cnc2c1c(=O)n(C)c(=O)n2C` gave an Activity of 145%.
The compound `CC(O)CCCCCCn1cnc2c1c(=O)n(C)c(=O)n2C` (stereo not drawn) yielded an Activity of 98%.
On the same count and under the same terms, with `Cn1c(=O)c2c(ncn2CCCCCC(=O)O)n(C)c1=O` the figure was 9.4%; with `Cn1c(=O)c2c(ncn2CC(=O)O)n(C)c1=O` [ACEFYLLINE], 1.4%; with `Cn1c(=O)c2c(ncn2CCCCCCCCCCO)n(C)c1=O`, 113%.
Same read-out and setting: with `CCOC(=O)Cn1cnc2c1c(=O)n(C)c(=O)n2C` the figure was 87%; with `CCOC(=O)CCCCCn1c(=O)c2c(ncn2C)n(C)c1=O`, 103%.

System in another assay: not listed separately
Nature of the assay: Compound was screened for their ability to potentiate [Ca2+] release induced by cADRP(an endogenous modulator of ryanodine receptor) in sea urchin egg homogenates at a concentration of 2 mM. Type of assay: functional, tissue-based. In outline: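 Lytechinus pictus egg homogenate (2.5%, from 50% stocks), Ca2+-loaded 3 h at room temperature in Glu-IM (pH 7.2) with 0.5 mM ATP, phosphocreatine/creatine phosphokinase, oligomycin, antimycin, azide and 3 μM fluo-3. Fluo-3 fluorescence (ex 490/em 535 nm) read at 17 °C. Methylxanthine at 2 mM added 1 min before a daily-chosen, slightly active cADPR concentration. Caffeine run daily as standard.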
Regarding `O=c1[nH]c(=O)c2nc[nH]c2[nH]1`, the Potentiation came to 41%.
Take `Cn1c(=O)c2[nH]cnc2n(C)c1=O`: the Potentiation worked out at 95.3%.

System in the next assay: not listed separately
Nature of the assay: compound was screened for their ability to potentiate [Ca2+] release induced by cADRP(an endogenous modulator of ryanodine receptor) in sea urchin egg homogenates at a concentration 2 mM. The format is functional, tissue-based. In outline: as §1
Turning to `Cn1c(=O)c2ncn(C)c2n(C)c1=O`, the Potentiation came out at 28.7%.

System in the next assay: not listed separately
The assay can be described thus: Calcium release at 2 mM as percent of 1 mM caffeine effect.
With `Cn1c(=O)c2c(ncn2C)n(C)c1=O` [CAFFEINE], the Activity is listed as 100%.
